Data from ChEMBL document CHEMBL1212768, “Screening and quantification of the expression of antibiotic resistance genes in Acinetobacter baumannii with a microarray” (2010).
≈ marks a conversion by molar mass, not a printed value.

Key:
Format in all cases: functional
[1] = system: Acinetobacter baumannii; assay: Antibacterial activity against Acinetobacter baumannii BM4454 by antimicrobial susceptibility assay
Method in brief: (§1)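 MICs measured by Etest on Mueller-Hinton agar. Disk diffusion on the same medium was used for susceptibility screening. Strains were grown at 37°C in brain heart infusion broth or agar. Mutants were picked from antibiotic gradient plates, taking colonies growing above the normal MIC. Those resistant to several drug classes by diffusion were kept.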

[2] = system: Acinetobacter baumannii; assay: Antibacterial activity against Acinetobacter baumannii CIP70-10 by antimicrobial susceptibility assay; method in brief: as §1
[3] = system: Acinetobacter baumannii; assay: Antibacterial activity against multidrug-resistant Acinetobacter baumannii AYE by antimicrobial susceptibility assay; method in brief: as §1
[4] = system: Acinetobacter baumannii; assay: Antibacterial activity against multidrug-resistant Acinetobacter baumannii BM4665 by antimicrobial susceptibility assay; method in brief: as §1
[5] = system: Acinetobacter baumannii; assay: Antibacterial activity against multidrug-resistant Acinetobacter baumannii BM4668 by antimicrobial susceptibility assay; method in brief: as §1
[6] = system: Acinetobacter baumannii; assay: Antibacterial activity against multidrug-resistant Acinetobacter baumannii BM4675 by antimicrobial susceptibility assay; method in brief: as §1
[7] = system: Acinetobacter baumannii; assay: Antibacterial activity against multidrug-resistant Acinetobacter baumannii BM4676 by antimicrobial susceptibility assay; method in brief: as §1
[8] = system: Acinetobacter baumannii; assay: Antibacterial activity against multidrug-resistant Acinetobacter baumannii BM4666 by antimicrobial susceptibility assay; method in brief: as §1
[9] = system: Acinetobacter baumannii; assay: Antibacterial activity against Acinetobacter baumannii BM4587 by antimicrobial susceptibility assay; method in brief: as §1
[10] = system: Acinetobacter baumannii; assay: Antibacterial activity against Acinetobacter baumannii BM4467 by antimicrobial susceptibility assay; method in brief: as §1

Compound	MIC [1]	MIC [2]	MIC [3]	MIC [4]	MIC [5]	MIC [6]	MIC [7]	MIC [8]	MIC [9]	MIC [10]
CN(C)c1ccc(O)c2c1C[C@H]1C[C@H]3[C@H](N(C)C)C(O)=C(C(N)=O)C(=O)[C@@]3(O)C(O)=C1C2=O [MINOCYCLINE]	0.75 µg/mL (≈ 1.64 µM)	0.047 µg/mL (≈ 0.103 µM)	0.5 µg/mL (≈ 1.09 µM)	0.125 µg/mL (≈ 0.273 µM)	0.125 µg/mL (≈ 0.273 µM)	8 µg/mL (≈ 17.5 µM)	1 µg/mL (≈ 2.19 µM)	0.19 µg/mL (≈ 0.415 µM)	0.064 µg/mL (≈ 0.14 µM)	0.064 µg/mL (≈ 0.14 µM)
CCN[C@@H]1C[C@H](N)[C@@H](O[C@H]2OC(CN)=CC[C@H]2N)[C@H](O)[C@H]1O[C@H]1OC[C@](C)(O)[C@H](NC)[C@H]1O [NETILMICIN]	16 µg/mL (≈ 33.6 µM)	2 µg/mL (≈ 4.21 µM)	48 µg/mL (≈ 101 µM)	64 µg/mL (≈ 135 µM)	2 µg/mL (≈ 4.21 µM)	32 µg/mL (≈ 67.3 µM)	12 µg/mL (≈ 25.2 µM)	1.5 µg/mL (≈ 3.15 µM)	1.5 µg/mL (≈ 3.15 µM)	2 µg/mL (≈ 4.21 µM)
CCn1cc(C(=O)O)c(=O)c2cc(F)c(N3CCNCC3)cc21 [NORFLOXACIN]	> 256 µg/mL	2 µg/mL (≈ 6.26 µM)	> 256 µg/mL	12 µg/mL (≈ 37.6 µM)	4 µg/mL (≈ 12.5 µM)	> 256 µg/mL	192 µg/mL (≈ 601 µM)	4 µg/mL (≈ 12.5 µM)	1.5 µg/mL (≈ 4.7 µM)	1.5 µg/mL (≈ 4.7 µM)
CO[C@H]1/C=C/O[C@@]2(C)Oc3c(C)c(O)c4c(O)c(c(/C=N/N5CCN(C)CC5)c(O)c4c3C2=O)NC(=O)/C(C)=C\C=C\[C@H](C)[C@H](O)[C@@H](C)[C@@H](O)[C@@H](C)[C@H](OC(C)=O)[C@@H]1C [RIFAMPIN]	2 µg/mL (≈ 2.43 µM)	4 µg/mL (≈ 4.86 µM)	16 µg/mL (≈ 19.4 µM)	1.5 µg/mL (≈ 1.82 µM)	3 µg/mL (≈ 3.65 µM)	> 32 µg/mL	2 µg/mL (≈ 2.43 µM)	3 µg/mL (≈ 3.65 µM)	1.5 µg/mL (≈ 1.82 µM)	2 µg/mL (≈ 2.43 µM)
CN(C)[C@@H]1C(O)=C(C(N)=O)C(=O)[C@@]2(O)C(O)=C3C(=O)c4c(O)cccc4[C@@](C)(O)[C@H]3C[C@@H]12 [TETRACYCLINE]	32 µg/mL (≈ 72 µM)	1 µg/mL (≈ 2.25 µM)	64 µg/mL (≈ 144 µM)	3 µg/mL (≈ 6.75 µM)	8 µg/mL (≈ 18 µM)	32 µg/mL (≈ 72 µM)	12 µg/mL (≈ 27 µM)	8 µg/mL (≈ 18 µM)	1.5 µg/mL (≈ 3.38 µM)	3 µg/mL (≈ 6.75 µM)
CC1(C)S[C@@H]2[C@H](NC(=O)[C@H](C(=O)O)c3ccsc3)C(=O)N2[C@H]1C(=O)O [TICARCILLIN]	8 µg/mL (≈ 20.8 µM)	24 µg/mL (≈ 62.4 µM)	> 256 µg/mL	2 µg/mL (≈ 5.2 µM)	24 µg/mL (≈ 62.4 µM)	> 256 µg/mL	> 256 µg/mL	16 µg/mL (≈ 41.6 µM)	6 µg/mL (≈ 15.6 µM)	12 µg/mL (≈ 31.2 µM)
CN(C)c1cc(NC(=O)CNC(C)(C)C)c(O)c2c1C[C@H]1C[C@H]3[C@H](N(C)C)C(O)=C(C(N)=O)C(=O)[C@@]3(O)C(O)=C1C2=O [TIGECYCLINE]	3 µg/mL (≈ 5.12 µM)	0.125 µg/mL (≈ 0.213 µM)	1.5 µg/mL (≈ 2.56 µM)	1.5 µg/mL (≈ 2.56 µM)	0.5 µg/mL (≈ 0.854 µM)	1.5 µg/mL (≈ 2.56 µM)	1.5 µg/mL (≈ 2.56 µM)	0.38 µg/mL (≈ 0.649 µM)	0.094 µg/mL (≈ 0.161 µM)	0.125 µg/mL (≈ 0.213 µM)
NC[C@H]1O[C@H](O[C@H]2[C@H](O)[C@@H](O[C@H]3O[C@H](CO)[C@@H](O)[C@H](N)[C@H]3O)[C@H](N)C[C@@H]2N)[C@H](N)C[C@@H]1O [TOBRAMYCIN]	4 µg/mL (≈ 8.56 µM)	2 µg/mL (≈ 4.28 µM)	64 µg/mL (≈ 137 µM)	16 µg/mL (≈ 34.2 µM)	2 µg/mL (≈ 4.28 µM)	12 µg/mL (≈ 25.7 µM)	96 µg/mL (≈ 205 µM)	1 µg/mL (≈ 2.14 µM)	0.75 µg/mL (≈ 1.6 µM)	1.5 µg/mL (≈ 3.21 µM)
GENTAMICIN	6 µg/mL	1.5 µg/mL	> 256 µg/mL	12 µg/mL	1.5 µg/mL	24 µg/mL	> 256 µg/mL	1.5 µg/mL	1 µg/mL	1.5 µg/mL
